In ChEMBL document CHEMBL4393661, “PRODRUGS FOR NITROREDUCTASE BASED CANCER THERAPY- 2: Novel amide/Ntr combinations targeting PC3 cancer cells” (Eur J Med Chem, 2019):

Legend:
[1] = Cytotoxicity against human HUVEC cells assessed as cell viability at 9 to 150 uM measured after 48 hrs by MTT assay relative to control; assay type: cell-based; conditions: read-out: Activity
Procedure, shortened: (§1)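 Hep3B and HUVEC cells were grown in high-glucose medium with 10% heat-inactivated FBS and 2 mM glutamine at 37 °C in 5% CO2. Cells were seeded at 5x10^4 per well and left 24 h to attach. They were then exposed for 48 h to 150, 75, 39, 19 and 9 µM, with 1% DMSO as vehicle control. Viability was read by MTT at 550 nm as (OD sample/OD control)×100.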

PC-3 [2] = assay: Cytotoxicity against human PC3 cells assessed as reduction in cell viability measured after 48 hrs in presence of Staphylococcus saprophyticus nitroreductase and NADH by SRB assay; assay type: cell-based; conditions: PC-3, 48 h
Procedure, shortened: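 Prodrug at 180, 18 or 1.8 nM was premixed with Ssap-NtrB (31 µg/mL final) and NADH (600 µM final; 900 µM for CB1954) in 25 mM Tris-HCl pH 7.5, then added for 48 h under aerobic conditions. Cells were fixed with 12.5% TCA, stained with SRB and read at 492 nm, in triplicate.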

[3] = Cytotoxicity against human Hep3B cells assessed as cell viability at 9 to 150 uM measured after 48 hrs by MTT assay relative to control; assay type: cell-based, Hep 3B2; conditions: read-out: Activity; procedure, shortened: as §1
PC-3 [4] = assay: Cytotoxicity in human PC3 cells assessed as reduction in cell viability at 180 nM measured after 48 hrs by SRB assay; assay type: cell-based; conditions: pc-3, 48 h, 0.18 µM
Procedure, shortened: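 They were exposed for 48 h to prodrug alone at 180 nM final, without enzyme or NADH, with 25 mM Tris-HCl as vehicle control. Cells were fixed with 12.5% TCA for 1 h at 4 °C, stained with 0.4% SRB and read at 492 nm as % cell survival, in triplicate.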

[5] = target: T1, Staphylococcus saprophyticus nitroreductase (Staphylococcus saprophyticus subsp. saprophyticus (strain ATCC 15305 / DSM20229 / NCIMB 8711 / NCTC 7292 / S-41), UniProt Q4A0P1); assay: Substrate activity at Staphylococcus saprophyticus nitroreductase expressed in Escherichia coli assessed as half life […] at 100 uM by HPLC analysis (0 to 5 mins at 20 % ACN, 15 to 22 min at 80% ACN, 27-32 AT 20% ACN); assay type: ADME
T1 sequence (Q4A0P1 whole entry): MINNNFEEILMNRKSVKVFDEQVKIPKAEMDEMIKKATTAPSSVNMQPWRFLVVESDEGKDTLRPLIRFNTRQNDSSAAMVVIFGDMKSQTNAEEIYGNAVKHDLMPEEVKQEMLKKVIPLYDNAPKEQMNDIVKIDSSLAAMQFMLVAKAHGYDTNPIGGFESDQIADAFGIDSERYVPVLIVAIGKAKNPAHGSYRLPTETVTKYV

[6] = Cytotoxicity against human PC3 cells assessed as cell viability at 9 to 150 uM measured after 48 hrs by MTT assay relative to control; assay type: cell-based, PC-3; conditions: read-out: Activity
Procedure, shortened: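 They were treated for 48 h at 9, 18, 39, 78 and 150 µM, with 1% DMSO as vehicle control. Viability was read by MTT at 550 nm.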

Putative nitroreductase [7] = target: T2, Putative nitroreductase (Staphylococcus saprophyticus subsp. saprophyticus (strain ATCC 15305 / DSM20229 / NCIMB 8711 / NCTC 7292 / S-41), UniProt Q4A0P1); assay: Substrate activity at Staphylococcus saprophyticus nitroreductase expressed in Escherichia coli assessed as retention time […] at 100 uM by HPLC analysis (0 to 5 mins at 20 % ACN, 15 to 22 min at 80% ACN, 27-32 AT 20% ACN); assay type: ADME
T2 sequence (Q4A0P1 whole entry): T1 sequence (Q4A0P1 whole entry)

[8] = Solubility of the compound in 15% DMSO; assay type: physicochemical
Putative nitroreductase [9] = target: T2, Putative nitroreductase; assay: Substrate activity at Staphylococcus saprophyticus nitroreductase expressed in Escherichia coli assessed as retention time in the presence of NADPH at 100 uM by HPLC analysis (0 to 5 mins at 20% ACN, 25 to 35 min at 80% ACN, 40 to 45 min at 20% ACN); assay type: ADME
[10] = target: T1, Staphylococcus saprophyticus nitroreductase; assay: Substrate activity at Staphylococcus saprophyticus nitroreductase expressed in Escherichia coli assessed as half life […] at 100 uM by HPLC analysis (0 to 5 mins at 20% ACN, 25 to 35 min at 80% ACN, 40 to 45 min at 20% ACN); assay type: ADME

CCN(C(C)=O)c1cc([N+](=O)[O-])ccc1Br
viability at 48 h, up to 150 µM [1]: > 80%
IC50 (PC-3 [2]): 12600 nM
viability at 48 h, up to 150 µM [3]: > 80%
Activity (PC-3 [4]): Non-Toxic
half-life [5]: < 0.1 h
viability at 48 h, up to 150 µM [6]: > 80%
Retention_time (Putative nitroreductase [7]): 15.18 min

O=C(Nc1ccc(NC(=O)c2ccc([N+](=O)[O-])cc2)cc1)c1ccc([N+](=O)[O-])cc1
viability at 48 h, up to 150 µM [1]: > 80%
solubility [8]: Soluble
viability at 48 h, up to 150 µM [3]: 51 to 80%
viability at 48 h, up to 150 µM [6]: > 80%
Retention_time (Putative nitroreductase [7]): 16.61 min

O=C(NC1CCCC(NC(=O)c2ccc([N+](=O)[O-])cc2)C1)c1ccc([N+](=O)[O-])cc1 (stereo not drawn)
Retention time (Putative nitroreductase [9]): 19.4 to 20.1 min
viability at 48 h, up to 150 µM [1]: > 80%
solubility [8]: Soluble
half-life at 100 µM [10]: < 0.26 h
IC50 (PC-3 [2]): 30.5 nM
viability at 48 h, up to 150 µM [3]: > 80%
Activity (PC-3 [4]): Non-Toxic
half-life [5]: < 2 h
viability at 48 h, up to 150 µM [6]: 51 to 80%
Retention time (Putative nitroreductase [7]): 19.4 to 20.6 min

O=C(c1ccc([N+](=O)[O-])cc1)N1CCN(C(=O)c2ccc([N+](=O)[O-])cc2)CC1
Retention_time (Putative nitroreductase [9]): 17.6 min
viability at 48 h, up to 150 µM [1]: > 80%
solubility [8]: Soluble
half-life at 100 µM [10]: < 1.42 h
IC50 (PC-3 [2]): 18 nM
viability at 48 h, up to 150 µM [3]: > 80%
Activity (PC-3 [4]): Non-Toxic
viability at 48 h, up to 150 µM [6]: 51 to 80%
Retention_time (Putative nitroreductase [7]): 17.28 min

CC(=O)Nc1cc([N+](=O)[O-])ccc1Br
viability at 48 h, up to 150 µM [1]: > 80%
IC50 (PC-3 [2]): 10200 nM
viability at 48 h, up to 150 µM [3]: > 80%
Activity (PC-3 [4]): Non-Toxic
half-life [5]: < 0.2 h
viability at 48 h, up to 150 µM [6]: > 80%
Retention_time (Putative nitroreductase [7]): 13.88 min

O=C(Nc1cccc(NC(=O)c2ccc([N+](=O)[O-])cc2)c1)c1ccc([N+](=O)[O-])cc1
Retention_time (Putative nitroreductase [9]): 21.98 min
viability at 48 h, up to 150 µM [1]: > 80%
solubility [8]: Soluble
IC50 (PC-3 [2]): 33.4 nM
viability at 48 h, up to 150 µM [3]: > 80%
Activity (PC-3 [4]): Non-Toxic
viability at 48 h, up to 150 µM [6]: > 80%
Retention_time (Putative nitroreductase [7]): 21.88 min

O=C(Nc1ccccc1NC(=O)c1ccc([N+](=O)[O-])cc1)c1ccc([N+](=O)[O-])cc1
Retention_time (Putative nitroreductase [9]): 22.08 min
viability at 48 h, up to 150 µM [1]: > 80%
solubility [8]: Soluble
half-life at 100 µM [10]: < 3.2 h
IC50 (PC-3 [2]): 14.3 nM
viability at 48 h, up to 150 µM [3]: > 80%
Activity (PC-3 [4]): Non-Toxic
viability at 48 h, up to 150 µM [6]: > 80%
Retention_time (Putative nitroreductase [7]): 21.38 min

NC(=O)c1cc(N2CC2)c([N+](=O)[O-])cc1[N+](=O)[O-] [TRETAZICAR]
Activity (PC-3 [4]): Non-Toxic

O=C(NCCCCNC(=O)c1ccc([N+](=O)[O-])cc1)c1ccc([N+](=O)[O-])cc1
viability at 48 h, up to 150 µM [1]: > 80%
solubility [8]: Soluble
IC50 (PC-3 [2]): 36.8 nM
viability at 48 h, up to 150 µM [3]: > 80%
Activity (PC-3 [4]): Non-Toxic
viability at 48 h, up to 150 µM [6]: > 80%
Retention_time (Putative nitroreductase [7]): 19.02 min

O=C(NC1CCCCC1NC(=O)c1ccc([N+](=O)[O-])cc1)c1ccc([N+](=O)[O-])cc1 (stereo not drawn)
Retention_time (Putative nitroreductase [9]): 20.85 min
viability at 48 h, up to 150 µM [1]: > 80%
solubility [8]: Soluble
half-life at 100 µM [10]: < 1.8 h
IC50 (PC-3 [2]): 15.5 nM
viability at 48 h, up to 150 µM [3]: > 80%
Activity (PC-3 [4]): Non-Toxic
half-life [5]: < 0.52 h
viability at 48 h, up to 150 µM [6]: > 80%
Retention_time (Putative nitroreductase [7]): 20.91 min

O=C(NCCNC(=O)c1ccc([N+](=O)[O-])cc1)c1ccc([N+](=O)[O-])cc1
Retention_time (Putative nitroreductase [9]): 17.86 min
viability at 48 h, up to 150 µM [1]: > 80%
solubility [8]: Soluble
half-life at 100 µM [10]: < 2.54 h
IC50 (PC-3 [2]): 31.1 nM
viability at 48 h, up to 150 µM [3]: 51 to 80%
Activity (PC-3 [4]): Non-Toxic
half-life [5]: < 1.2 h
viability at 48 h, up to 150 µM [6]: > 80%
Retention_time (Putative nitroreductase [7]): 18.65 min
